Measurements from ChEMBL document CHEMBL3272325, “Structure-activity relationships of dimeric Catharanthus alkaloids. 1. Deacetylvinblastine amide (vindesine) sulfate” (J Med Chem, 1978).
Activity calls are given as the source filed them. The rule behind the calls is not given here.

Columns and labels:
P388 [1] = assay: Antitumor activity against mouse P388 cells allografted in mouse assessed as survival at 0.22 mg/kg/day administered from day 1 to day 9; type: functional, organism-based
Summary of the method: (§1)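 P388 ascites implanted ip in mice; sulfate salts dosed either daily or as a single dose on day 1, 10 animals per group. Survivors per total were recorded, median life span was calculated using all deaths and survivors, and percent increase of life span was reported.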

B16 [2] = assay: Antitumor activity against mouse B16 cells allografted in B6D2F1 mouse assessed as mean survival time at 0.216 mg/kg/day, ip administered on day 1, 5 and 9 (reference value: 20.0 days); type: functional; conditions: route intraperitoneal
Summary of the method: (§2)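 Male B6D2F1 mice implanted ip on day 0 with 0.25 mL of a 20% (w/v) B16 melanoma brei. Alkaloid sulfate salts given ip on days 1, 5, 9 or on days 5, 9, 13, groups of 10, against 30 untreated controls. Read-outs: median survival time with range of individual deaths, and percent increase in life span, with survivors counted on day 56.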

P388 [3] = assay: Antitumor activity against mouse P388 cells allografted in mouse assessed as increase in life span at 1.8 mg/kg/day, ip after 1 day; type: functional; conditions: 24 h, route intraperitoneal
Summary of the method: (§3)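 P388 ascites implanted ip in mice, 10 animals per group. Sulfate salts given ip either daily on days 1-9 or as a single dose on day 1. Median life span was calculated using all deaths and survivors. Percent increase in life span was taken over untreated controls. The highest nontoxic dose was noted.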

B16 [4] = assay: Antitumor activity against mouse B16 cells allografted in B6D2F1 mouse assessed as increase in life span at 1 mg/kg/day, ip administered on day 5, 9 and 13 measured for 56 days relative to untreated control; type: functional; conditions: route intraperitoneal; summary of the method: as §2
[5] = Antitumor activity against mouse P1534(J) cells allografted in mouse assessed as tumor growth inhibition at 0.25 mg/kg/day, ip administered from day 1 to day 9 relative to unreated control; type: functional; conditions: P1534J, route intraperitoneal, read-out: TGI
Summary of the method: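 P1534(J) leukemia implanted subcutaneously in mice; sulfate salts given ip on days 1-9. Read-out is percent inhibition of tumor growth versus untreated controls.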

B16 [6] = assay: Antitumor activity against mouse B16 cells allografted in B6D2F1 mouse assessed as increase in life span at 0.36 mg/kg/day, ip administered on day 5, 9 and 13 measured for 56 days relative to untreated control; type: functional; conditions: route intraperitoneal; summary of the method: as §2
P388 [7] = assay: Antitumor activity against mouse P388 cells allografted in mouse assessed as increase in life span at 0.33 mg/kg/day, ip administered from day 1 to day 9 relative to untreated control; type: functional; conditions: route intraperitoneal; summary of the method: as §3
P388 [8] = assay: Antitumor activity against mouse P388 cells allografted in mouse assessed as increase in life span at 2.7 mg/kg/day, ip after 1 day; type: functional; conditions: 24 h, route intraperitoneal; summary of the method: as §3
Rhesus monkey [9] = assay: Neurotoxicity in iv dosed monkey assessed as peripheral neuropathy; conditions: in vivo
P388 [10] = assay: Antitumor activity against mouse P388 cells allografted in mouse assessed as increase in life span at 0.22 mg/kg/day, ip administered from day 1 to day 9 relative to untreated control; type: functional; conditions: route intraperitoneal; summary of the method: as §3
[11] = Antitumor activity against mouse Ridgeway osteogenic sarcoma cells allografted in mouse at 0.1 to 0.2 mg/kg/day, ip; type: functional; conditions: route intraperitoneal
Summary of the method: (§4)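 Sulfate salts given ip on days 1-9 against ROS and GLS in mice; tumor growth scored as percent inhibition versus controls (+++ = 75-100%, ++ = 50-75%, ± = under 25%).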

B16 [12] = assay: Antitumor activity against mouse B16 cells allografted in B6D2F1 mouse assessed as mean survival time at 1 mg/kg/day, ip administered on day 5, 9 and 13 (reference value: 20.0 days); type: functional; conditions: route intraperitoneal; summary of the method: as §2
Rhesus monkey [13] = assay: Neurotoxicity in iv dosed monkey assessed as peripheral neuropathy; type: toxicity, organism-based, Macaca mulatta; conditions: in vivo
B16 [14] = assay: Antitumor activity against mouse B16 cells allografted in B6D2F1 mouse assessed as mean survival time at 0.60 mg/kg/day, ip administered on day 5, 9 and 13 (reference value: 20.0 days); type: functional; conditions: route intraperitoneal; summary of the method: as §2
[15] = Toxicity in ip dosed mouse allografted with mouse p388 cells administered from day 1 to day 9; type: organism-based; conditions: in vivo, read-out: MNTD; summary of the method: as §3
B16 [16] = assay: Antitumor activity against mouse B16 cells allografted in B6D2F1 mouse assessed as increase in life span at 1.67 mg/kg/day, ip administered on day 5, 9 and 13 measured for 56 days relative to untreated control; type: functional; conditions: route intraperitoneal; summary of the method: as §2
B16 [17] = assay: Antitumor activity against mouse B16 cells allografted in B6D2F1 mouse assessed as increase in life span at 0.216 mg/kg/day, ip administered on day 5, 9 and 13 measured for 56 days relative to untreated control; type: functional; conditions: route intraperitoneal; summary of the method: as §2
Gallus gallus = assay: Neurotoxicity in iv dosed chicken assessed as neuromuscular disturbance by measuring loss of balance; type: organism-based; conditions: in vivo
B16 [18] = assay: Antitumor activity against mouse B16 cells allografted in B6D2F1 mouse assessed as increase in life span at 0.60 mg/kg/day, ip administered on day 5, 9 and 13 measured for 56 days relative to untreated control; type: functional; conditions: route intraperitoneal; summary of the method: as §2
B16 [19] = assay: Antitumor activity against mouse B16 cells allografted in B6D2F1 mouse assessed as increase in life span at 1 mg/kg/day, ip administered on day 1, 5 and 9 measured for 56 days relative to untreated control; type: functional; conditions: route intraperitoneal; summary of the method: as §2
[20] = Acute toxicity in ip dosed mouse; type: organism-based; conditions: in vivo
P388 [21] = assay: Antitumor activity against mouse P388 cells allografted in mouse assessed as increase in life span at 1.2 mg/kg/day, ip after 1 day; type: functional; conditions: 24 h, route intraperitoneal; summary of the method: as §3
[22] = Antitumor activity against mouse Gardner lymphosarcoma cell allografted in mouse at 0.1 to 0.2 mg/kg/day, ip; type: functional; conditions: route intraperitoneal; summary of the method: as §4
B16 [23] = assay: Antitumor activity against mouse B16 cells allografted in B6D2F1 mouse assessed as increase in life span at 0.216 mg/kg/day, ip administered on day 1, 5 and 9 measured for 56 days relative to untreated control; type: functional; conditions: route intraperitoneal; summary of the method: as §2
B16 [24] = assay: Antitumor activity against mouse B16 cells allografted in B6D2F1 mouse assessed as increase in life span at 0.36 mg/kg/day, ip administered on day 1, 5 and 9 measured for 56 days relative to untreated control; type: functional; conditions: route intraperitoneal; summary of the method: as §2
[25] = Acute toxicity in rat; type: organism-based; conditions: in vivo
P388 [26] = assay: Antitumor activity against mouse P388 cells allografted in mouse assessed as increase in life span at 4 mg/kg/day, ip after 1 day; type: functional; conditions: 24 h, route intraperitoneal; summary of the method: as §3
B16 [27] = assay: Antitumor activity against mouse B16 cells allografted in B6D2F1 mouse assessed as mean survival time at 0.36 mg/kg/day, ip administered on day 1, 5 and 9 (reference value: 20.0 days); type: functional; conditions: route intraperitoneal; summary of the method: as §2
B16 [28] = assay: Antitumor activity against mouse B16 cells allografted in B6D2F1 mouse assessed as mean survival time at 0.216 mg/kg/day, ip administered on day 5, 9 and 13 (reference value: 20.0 days); type: functional; conditions: route intraperitoneal; summary of the method: as §2
[29] = Toxicity in ip dosed mouse allografted with mouse p388 cells after 1 day; type: organism-based; conditions: in vivo, read-out: MNTD; summary of the method: as §3
[30] = Toxicity in ip dosed mouse allografted with mouse P1534(J) cells administered from day 1 to day 9; type: organism-based; conditions: in vivo, read-out: MNTD
Summary of the method: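 P1534(J) leukemia implanted subcutaneously in mice. Sulfate salts given ip daily on days 1-9. Read-out was percent inhibition of tumor growth relative to untreated controls. The highest nontoxic dose was recorded.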

B16 [31] = assay: Antitumor activity against mouse B16 cells allografted in B6D2F1 mouse assessed as mean survival time at 1 mg/kg/day, ip administered on day 1, 5 and 9 (reference value: 20.0 days); type: functional; conditions: route intraperitoneal; summary of the method: as §2
B16 [32] = assay: Antitumor activity against mouse B16 cells allografted in B6D2F1 mouse assessed as increase in life span at 0.60 mg/kg/day, ip administered on day 1, 5 and 9 measured for 56 days relative to untreated control; type: functional; conditions: route intraperitoneal; summary of the method: as §2
P388 [33] = assay: Antitumor activity against mouse P388 cells allografted in mouse assessed as survival at 1.2 mg/kg/day after 1 day; type: functional, organism-based; summary of the method: as §1
B16 [34] = assay: Antitumor activity against mouse B16 cells allografted in B6D2F1 mouse assessed as increase in life span at 1.67 mg/kg/day, ip administered on day 1, 5 and 9 measured for 56 days relative to untreated control; type: functional; conditions: route intraperitoneal; summary of the method: as §2
B16 [35] = assay: Antitumor activity against mouse B16 cells allografted in B6D2F1 mouse assessed as mean survival time at 0.60 mg/kg/day, ip administered on day 1, 5 and 9 (reference value: 20.0 days); type: functional; conditions: route intraperitoneal; summary of the method: as §2
B16 [36] = assay: Antitumor activity against mouse B16 cells allografted in B6D2F1 mouse assessed as mean survival time at 1.67 mg/kg/day, ip administered on day 5, 9 and 13 (reference value: 20.0 days); type: functional; conditions: route intraperitoneal; summary of the method: as §2
B16 [37] = assay: Antitumor activity against mouse B16 cells allografted in B6D2F1 mouse assessed as mean survival time at 1.67 mg/kg/day, ip administered on day 1, 5 and 9 (reference value: 20.0 days); type: functional; conditions: route intraperitoneal; summary of the method: as §2
P388 [38] = assay: Antitumor activity against mouse P388 cells allografted in mouse assessed as survival at 1.8 mg/kg/day after 1 day; type: functional, organism-based; summary of the method: as §1
B16 [39] = assay: Antitumor activity against mouse B16 cells allografted in B6D2F1 mouse assessed as mean survival time at 0.36 mg/kg/day, ip administered on day 5, 9 and 13 (reference value: 20.0 days); type: functional; conditions: route intraperitoneal; summary of the method: as §2

Q: Which Activity (P388 [1]) does the source give for `CC[C@]1(O)C[C@H]2CN(CCc3c([nH]c4ccccc34)[C@@](C(=O)OC)(c3cc4c(cc3OC)N(C=O)[C@H]3[C@@](O)(C(=O)OC)[C@H](OC(C)=O)[C@]5(CC)C=CCN6CC[C@]43[C@@H]65)C2)C1.O=S(=O)(O)O` [VINCRISTINE SULFATE] here?
A: inactive

Q: And the MST (B16 [2])?
A: 24 days

Q: What about the ILS at 1.8 mg/kg/day (P388 [3]) of the same compound?
A: 81%

Q: And the ILS at 1 mg/kg/day (B16 [4])?
A: 48%

Q: And the inhibition in vivo at 0.25 mg/kg/day [5]?
A: 77%

Q: And the ILS at 0.36 mg/kg/day (B16 [6])?
A: 20%

Q: And the ILS at 0.33 mg/kg/day (P388 [7])?
A: 181%

Q: And the ILS at 2.7 mg/kg/day (P388 [8])?
A: 100%

Q: What about the Activity (Rhesus monkey [9]) of the same compound?
A: Toxic

Q: What about the ILS at 0.22 mg/kg/day (P388 [10]) of the same compound?
A: 131%

Q: What about the TGI [11] of the same compound?
A: 75%

Q: And the MST (B16 [12])?
A: 29.5 days

Q: What about the Activity (Rhesus monkey [13]) of the same compound?
A: Toxic

Q: And the MST (B16 [14])?
A: 24.5 days

Q: What about the MTD [15] of the same compound?
A: 0.33 mg/kg/day

Q: And the ILS at 1.67 mg/kg/day (B16 [16])?
A: 30%

Q: What about the ILS at 0.216 mg/kg/day (B16 [17]) of the same compound?
A: 22%

Q: And the Activity (Gallus gallus)?
A: Toxic

Q: And the ILS at 0.6 mg/kg/day (B16 [18])?
A: 22%

Q: And the ILS at 1 mg/kg/day (B16 [19])?
A: 62%

Q: And the LD50 [20]?
A: 2.1 mg/kg

Q: What about the ILS at 1.2 mg/kg/day (P388 [21]) of the same compound?
A: 68%

Q: And the TGI [22]?
A: 75%

Q: And the ILS at 0.216 mg/kg/day (B16 [23])?
A: 20%

Q: What about the ILS at 0.36 mg/kg/day (B16 [24]) of the same compound?
A: 30%

Q: And the LD50 [25]?
A: 1 mg/kg

Q: And the ILS at 4 mg/kg/day (P388 [26])?
A: 118%

Q: And the MST (B16 [27])?
A: 26 days

Q: And the MST (B16 [28])?
A: 24.5 days

Q: What about the MTD at 24 h [29] of the same compound?
A: 4 mg/kg/day

Q: What about the MTD [30] of the same compound?
A: 0.25 mg/kg/day

Q: What about the MST (B16 [31]) of the same compound?
A: 32.5 days

Q: And the ILS at 0.6 mg/kg/day (B16 [32])?
A: 52%

Q: And the Activity (P388 [33])?
A: inactive

Q: What about the ILS at 1.67 mg/kg/day (B16 [34]) of the same compound?
A: 75%

Q: What about the MST (B16 [35]) of the same compound?
A: 30.5 days

Q: What about the MST (B16 [36]) of the same compound?
A: 26 days

Q: What about the MST (B16 [37]) of the same compound?
A: 35 days

Q: What about the Activity (P388 [38]) of the same compound?
A: inactive

Q: What about the MST (B16 [39]) of the same compound?
A: 24 days
